Measurements from ChEMBL document CHEMBL1127293, “Mobilization of iron by chiral and achiral anionic 3-hydroxypyrid-4-ones” (1994).

What was measured:
[1] = tested on: Rattus norvegicus; experiment: Biliary excretion of iron was measured after giving intravenous dose of 0.2 mmol/kg during treatment period in rat; format: functional
Method in brief: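 Female Sprague-Dawley rats, previously untreated, served as their own controls. Biliary iron collected 0.5 h for control, then 2 h after tail-vein injection (warm-water tail passage beforehand) under anesthesia; animals recovered between periods and were kept in metabolic cages with free tap water. Iron measured by atomic absorption at 248.3 nm; rate as μg Fe/h.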

[2] = tested on: Rattus norvegicus; experiment: Urinary iron excretion was measured after giving oral dose of 1 mmol/kg during treatment period in rat; format: functional, Urine
Method in brief: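 Female Sprague-Dawley rats as own controls; under ether anesthesia at about 6 p.m., gavage of 1 mL Millipore water (control period) or chelator solution, 1 mL per 200 g rat. Urine collected 15 h overnight in metabolic cages separating feces, tap water ad libitum. Iron by atomic absorption at 248.3 nm; significance p ≤ 0.05.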

Structure (SMILES) | biliary iron excretion [1] [µg/h] | urinary iron excretion [2] [µg/15 h] | Treatment period [1] | Treatment period [2]
Cc1c(O)c(=O)ccn1C(Cc1ccccc1)C(=O)O (stereo not given) | 8300 | 1280 |  | 
Cc1c(O)c(=O)ccn1C(CCC(=O)O)C(=O)O (stereo not given) | 1150 | 170 |  | 
Cc1c(O)c(=O)ccn1[C@H](C)C(=O)O |  |  | 4580 | 4010
Cc1c(O)c(=O)ccn1C(CO)C(=O)O (stereo not given) | 4180 | 1790 |  | 
CSCCC(C(=O)O)n1ccc(=O)c(O)c1C (stereo not given) | 12700 | 1740 |  | 
Cc1c(O)c(=O)ccn1C(CC(C)C)C(=O)O (stereo not given) | 11600 | 8550 |  | 
Cc1c(O)c(=O)ccn1-c1ccc(C(=O)O)cc1 | 9390 | 1110 |  | 
Cc1c(O)c(=O)ccn1Cc1ccc(C(=O)O)cc1 | 13700 | 1550 |  | 
Cc1c(O)c(=O)ccn1[C@@H](C)C(=O)O |  |  | 6240 | 3840
Cc1c(O)c(=O)ccn1C [DEFERIPRONE] | 4810 | 17300 |  | 
